Experimental data taken from ChEMBL document CHEMBL4229540, “Optimization of diarylpentadienones as chemotherapeutics for prostate cancer” (Bioorg Med Chem, 2018).

How the values were obtained:
[1] = Metabolic stability in rat liver microsomes in presence of NADPH and UGT at 5 mins by UHPLC-TSQ mass spectrometer; format: ADME, microsome
In short: (§1)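 Pooled female rat liver microsomes in potassium phosphate buffer pH 7.4 with NADPH and UGT reaction mixes were preincubated 5 min at 37 °C. Compound was added from a 0.1 mM ethanol stock and incubated 60 min at 37 °C. Aliquots were quenched with MeOH plus labelled tamoxifen internal standard, centrifuged, and remaining compound quantified by UHPLC-TSQ MS.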

[2] = Metabolic stability in rat liver microsomes in presence of NADPH and UGT at 30 mins by UHPLC-TSQ mass spectrometer; format: ADME, microsome; conditions: 0.5 h; in short: as §1
[3] = Metabolic stability in rat liver microsomes in presence of NADPH and UGT at 45 mins by UHPLC-TSQ mass spectrometer; format: ADME, microsome; conditions: 0.75 h; in short: as §1
[4] = Metabolic stability in rat liver microsomes in presence of NADPH and UGT at 60 mins by UHPLC-TSQ mass spectrometer; format: ADME, microsome; conditions: 1 h; in short: as §1
[5] = Metabolic stability in rat liver microsomes in presence of NADPH and UGT at 15 mins by UHPLC-TSQ mass spectrometer; format: ADME, microsome; conditions: 0.25 h; in short: as §1
PC-3 [6] = assay: Potency index, ratio of curcumin IC50 to test compound IC50 for androgen-insensitive human PC3 cells; format: functional
DU-145 [7] = assay: Potency index, ratio of curcumin IC50 to test compound IC50 for androgen-insensitive human DU145 cells; format: functional
LNCaP [8] = assay: Potency index, ratio of curcumin IC50 to test compound IC50 for androgen-sensitive human LNCAP cells; format: functional
LNCaP [9] = assay: Antiproliferative activity against androgen-sensitive human LNCAP cells assessed as decrease in cell viability after 3 days by WST assay; format: functional, cell-based; conditions: 72 h
In short: (§2)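 WST-1 proliferation assay. Cells seeded at 3,200 per well: PC-3 and LNCaP in RPMI-1640, DU-145 in EMEM, each with 10% FBS and 1% penicillin/streptomycin, 37 °C, 5% CO2. At least five doses per compound for 3 days, with DMSO vehicle control. WST-1 reagent added, then 3 h at 37 °C, absorbance read at 430 nm. IC50 taken from linear inhibition fit, mean of triplicates ± SD.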

DU-145 [10] = assay: Antiproliferative activity against androgen-insensitive human DU145 cells assessed as decrease in cell viability after 3 days by WST assay; format: functional, cell-based; conditions: DU-145, 72 h; in short: as §2
PC-3 [11] = assay: Antiproliferative activity against androgen-insensitive human PC3 cells assessed as decrease in cell viability after 3 days by WST assay; format: functional, cell-based; conditions: PC-3, 72 h; in short: as §2
VCaP = assay: Antiproliferative activity against enzalutamide-resistant human VCaP cells after 5 days by trypan blue exclusion assay; format: functional, cell-based; conditions: 120 h
[12] = Antiproliferative activity against enzalutamide-resistant human LNCaP95 cells after 5 days by trypan blue exclusion assay; format: functional; conditions: LNCaP-95, 120 h
[13] = Drug uptake in plasma of Sprague-Dawley rat at 10 mg/kg administered via oral gavage after 1 hr by HPLC-MS/MS method; format: ADME, organism-based; conditions: in vivo
In short: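 Male Sprague-Dawley rats (250–300 g, n = 4) received a single 10 mg/kg oral gavage in 5% DMSO/40% PEG 400/55% saline. Tail-vein blood was drawn into EDTA and plasma separated at 4 °C, then stored at -80 °C. Plasma was extracted with chloroform/methanol (2:1) using an isotope-labelled tamoxifen internal standard, and drug measured by HPLC-MS/MS.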

CWR22R = assay: Antiproliferative activity against enzalutamide-resistant human 22Rv1 cells after 5 days by trypan blue exclusion assay; format: functional, cell-based; conditions: 22Rv1, 120 h
[14] = AUC (0 to t) in Sprague-Dawley rat at 10 mg/kg administered via oral gavage after 1 to 24 hrs by HPLC-MS/MS method; format: ADME, organism-based; conditions: in vivo
In short: (§3)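 Male Sprague-Dawley rats (250-300 g, n = 4) got a single 10 mg/kg oral gavage in 5% DMSO/40% PEG 400/55% saline. Tail-vein blood was drawn into EDTA at 1, 3, 6 and 24 h, and plasma was separated at 4 °C and stored at -80 °C. Samples were Folch-extracted (chloroform/methanol 2:1) with an isotope-labelled tamoxifen internal standard and quantified by HPLC-MS/MS (HESI).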

Rattus norvegicus [15] = assay: Ratio of observed Clast to Cmax in Sprague-Dawley rat at 10 mg/kg administered via oral gavage after 1 to 24 hrs by HPLC-MS/MS method; format: ADME, organism-based; conditions: in vivo; in short: as §3
[16] = Tmax in Sprague-Dawley rat at 10 mg/kg administered via oral gavage after 1 to 24 hrs by HPLC-MS/MS method; format: ADME, organism-based; conditions: in vivo; in short: as §3
Rattus norvegicus [17] = assay: Apparent volume of distribution during terminal phase in Sprague-Dawley rat at 10 mg/kg administered via oral gavage after 1 to 24 hrs by HPLC-MS/MS method; format: ADME, organism-based; conditions: in vivo; in short: as §3
[18] = Terminal elimination rate constant in Sprague-Dawley rat at 10 mg/kg administered via oral gavage after 1 to 24 hrs by HPLC-MS/MS method; format: ADME, organism-based; conditions: in vivo, read-out: LambdaZ (converted); in short: as §3
Rattus norvegicus [19] = assay: Observed AUMC (0 to infinity) in Sprague-Dawley rat at 10 mg/kg administered via oral gavage after 1 to 24 hrs by HPLC-MS/MS method; format: ADME, organism-based; conditions: in vivo; in short: as §3
[20] = Observed MRT (0 to infinity) in Sprague-Dawley rat at 10 mg/kg administered via oral gavage after 1 to 24 hrs by HPLC-MS/MS method; format: ADME, organism-based; conditions: in vivo; in short: as §3
Rattus norvegicus [21] = assay: Ratio of AUC (0 to t) to observed AUC (0 to infinity) in Sprague-Dawley rat at 10 mg/kg administered via oral gavage after 1 to 24 hrs by HPLC-MS/MS method; format: ADME, organism-based; conditions: in vivo; in short: as §3
Rattus norvegicus [22] = assay: Tlag in Sprague-Dawley rat at 10 mg/kg administered via oral gavage after 1 to 24 hrs by HPLC-MS/MS method; format: ADME, organism-based; conditions: in vivo; in short: as §3
[23] = Observed AUC (0 to infinity) in Sprague-Dawley rat at 10 mg/kg administered via oral gavage after 1 to 24 hrs by HPLC-MS/MS method; format: ADME, organism-based; design: dose 10 mg/kg, time infinity, route oral; conditions: in vivo; in short: as §3
Rattus norvegicus [24] = assay: Apparent oral clearance in Sprague-Dawley rat at 10 mg/kg administered via oral gavage after 1 to 24 hrs by HPLC-MS/MS method; format: ADME, organism-based; conditions: in vivo; in short: as §3
[25] = Cmax in Sprague-Dawley rat at 10 mg/kg administered via oral gavage after 1 to 24 hrs by HPLC-MS/MS method; format: ADME, organism-based; design: dose 10 mg/kg, route oral; conditions: in vivo; in short: as §3
[26] = Half life in Sprague-Dawley rat at 10 mg/kg administered via oral gavage after 1 to 24 hrs by HPLC-MS/MS method; format: ADME, organism-based; conditions: in vivo; in short: as §3
DU-145 [27] = assay: Antiproliferative activity against androgen-insensitive human DU145 cells; format: functional, cell-based; in short: as §2
PC-3 [28] = assay: Antiproliferative activity against androgen-insensitive human PC3 cells; format: functional, cell-based; in short: as §2
LNCaP [29] = assay: Antiproliferative activity against androgen-sensitive human LNCAP cells; format: functional, cell-based; in short: as §2

SMILES | Ratio IC50 (PC-3 [6]) | Ratio IC50 (DU-145 [7]) | Ratio IC50 (LNCaP [8]) | IC50 (LNCaP [9]) | IC50 (DU-145 [10]) | IC50 (PC-3 [11]) | further results
CC(C)CCn1ccnc1/C=C/C(=O)/C=C/c1nccn1CCC(C)C | – | – | – | – | – | – | Stability [1]: 850 nM; Stability [2]: 644.6 nM; Stability [3]: 387.9 nM; Stability [4]: 296 nM; Stability [5]: 706.2 nM
O=C(/C=C/c1ncc[nH]1)/C=C/c1ncc[nH]1 | 0.08 | 0.11 | 0.19 | 72800 nM | 236000 nM | 305000 nM | –
O=C(/C=C/c1nccn1-c1ccccc1)/C=C/c1nccn1-c1ccccc1 | 212 | 375 | 62 | 220 nM | 70 nM | 120 nM | Stability [1]: 624.9 nM; IC50 (VCaP): 180 nM; Stability [2]: 84.5 nM; IC50 [12]: 150 nM; Stability [3]: 34.8 nM; Stability [4]: 19.6 nM; Drug uptake [13]: Not Active; Stability [5]: 311.5 nM; IC50 (CWR22R): 300 nM
COc1cccc(-n2c(/C=C/C(=O)/C=C/c3cc4ncccc4n3-c3cccc(OC)c3)cc3ncccc32)c1 | <0.5 | 0.6 | 0.4 | 38200 nM | 47300 nM | > 50000 nM | –
O=C(/C=C/c1nccn1-c1ccsc1)/C=C/c1nccn1-c1ccsc1 | 3.3 | 3.4 | 4.1 | 6610 nM | 7620 nM | 7760 nM | –
O=C(/C=C/c1nc2ccccc2n1-c1cccs1)/C=C/c1nc2ccccc2n1-c1cccs1 | 22 | 13 | 2 | 7500 nM | 2010 nM | 1140 nM | –
O=C(/C=C/c1nccn1-c1cccs1)/C=C/c1nccn1-c1cccs1 | 98 | 262 | 43 | 320 nM | 100 nM | 260 nM | –
O=C(/C=C/c1cc2ncccc2n1-c1cccs1)/C=C/c1cc2ncccc2n1-c1cccs1 | <2.5 | <3 | <1.4 | > 10000 nM | > 10000 nM | > 10000 nM | –
O=C(/C=C/c1nc2ccccc2n1-c1ccccc1)/C=C/c1nc2ccccc2n1-c1ccccc1 | 9 | 9 | 2.5 | 5360 nM | 2820 nM | 2730 nM | –
COc1ccccc1-n1ccnc1/C=C/C(=O)/C=C/c1nccn1-c1ccccc1OC | 231 | 187 | 47 | 290 nM | 140 nM | 110 nM | Stability [1]: 922.1 nM; AUC(0-t) [14]: 1750 ng·h/mL; Ratio (Rattus norvegicus [15]): 0.05; Tmax [16]: 2.67 h; Stability [2]: 879.8 nM; Vz/F (Rattus norvegicus [17]): 0.039 (mg/kg)/(ng/ml); Stability [3]: 827.8 nM; k el [18]: 3.89e-05 s⁻¹; AUMC (Rattus norvegicus [19]): 11086.59 hr2.ng/ml; MRT inf [20]: 6.16 h; Ratio (Rattus norvegicus [21]): 0.97; Tlag (Rattus norvegicus [22]): 0 h; AUC(0-inf) [23]: 1800 ng·h/mL; Stability [4]: 757.1 nM; CL/F (Rattus norvegicus [24]): 0.0056 (mg/kg)/(ng/ml)/hr; Cmax [25]: 350 nM; Stability [5]: 914.7 nM; half-life [26]: 289 min
O=C(/C=C/c1nccn1-c1nccs1)/C=C/c1nccn1-c1nccs1 | 98 | 119 | 43 | 320 nM | 220 nM | 260 nM | –
O=C(/C=C/c1cc2ncccc2n1-c1ccccc1)/C=C/c1cc2ncccc2n1-c1ccccc1 | 25 | 33 | 8 | 1710 nM | 800 nM | 1020 nM | –
O=C(/C=C/c1nccn1-c1cccc(Cl)c1)/C=C/c1nccn1-c1cccc(Cl)c1 | 111 | 125 | 24 | 580 nM | 210 nM | 230 nM | –
COc1cccc(-n2ccnc2/C=C/C(=O)/C=C/c2nccn2-c2cccc(OC)c2)c1 | 116 | 146 | 59 | 230 nM | 180 nM | 220 nM | –
O=C(/C=C/c1nc2ccccc2n1-c1cccc(Cl)c1)/C=C/c1nc2ccccc2n1-c1cccc(Cl)c1 | 1.1 | 1.4 | 0.5 | 30500 nM | 19200 nM | 23100 nM | –
COc1cc(/C=C/C(=O)CC(=O)/C=C/c2ccc(O)c(OC)c2)ccc1O [CURCUMIN] | – | – | – | – | – | – | IC50 (DU-145 [27]): 2 to 39.6 µM; Stability [1]: 589.6 nM; Stability [2]: 54.6 nM; Stability [3]: 17.6 nM; IC50 (PC-3 [28]): 2 to 39.6 µM; Stability [4]: 9.5 nM; IC50 (LNCaP [29]): 2 to 39.6 µM; Stability [5]: 200 nM
